Hits are enriched below; roughly 2.3% of the tested compounds scored in any of these assays.
Env fusion inh: inhibitors of HIV Env-mediated cell fusion | 360,000 compounds, 1.1% hits | inhibition, % at 12.3 µM | AID 651610 | HeLa-JRFL Env/CEM21 cell fusion, luciferase;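 active = mean replicate inhibition score of at least 50 and every replicate individually at or above 50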;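 note: 0% = plate neutral controls and 100% = maraviroc near 300 nM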
PAX8 reporter: inhibitors of PAX8 transcriptional activity in RMG-I cells; AID 652154; inhibition, % at 12.6 µM; 360,000 compounds, 1.2% hits; RMG-I TPO-luciferase reporter, SteadyGlo, 24 h;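 active = mean replicate inhibition at least 60% with every replicate also reaching 60%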;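 note: luciferase light reporting Pax8 driven TPO promoter activity; plate controls were median of neutral control wells for no effect and mitoxantrone controls for full effect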
EWS-Fli inh: EWS/Fli transcriptional activity inhibition. A673 NR0B1-luciferase reporter, viability-normalised. inhibition, % at 12.6 µM. 350,000 compounds, 0.67% hits;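 active = mean inhibition of at least 50% after viability correction, with every replicate also passing that limit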;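 note: firefly luciferase signal divided by Alamar Blue viability fluorescence both relative to DMSO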
FN deposit inh: fibronectin deposition inhibition | inhibition, % at 12.6 µM | AH1F fibroblasts, Alexa488-fibronectin deposition fluorescence, overnight | 350,000 compounds, 0.086% hits;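 active = mean inhibition across replicates of 30% or more, regardless of how many single replicates reach that level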;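 note: positive control wells lacked labelled fibronectin entirely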
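Assay system: AH1F fibroblast monolayer, labelled fibronectin deposition. Amount: 10000 cells per well. Also added: labelled fibronectin 24 nM. Compound: single-point pinned compound. Incubation: cell attachment 1 h, compound and FN exposure overnight. Detection: fluorescence after three HBSS washes, excitation 485 nm, emission 525 nm. Read-out: inhibition of fibronectin deposition signal.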
PGC1a acetyl inh: modulators of PGC1a acetylation | U2OS PGC1a acetylation, AlphaScreen anti-acetyl-lysine; with virally co-expressed GCN5 acetyltransferase | inhibition, % at 15.6 µM | AID 651687 | 350,000 compounds, 0.17% hits;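 active = every replicate shows inhibition of at least 40%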;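 note: 0% = neutral control wells and 100% = positive control wells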
CFTR F508del cor: CFTR F508del correction in bronchial cells; CFBE cells, YFP halide quenching; stimulated with forskolin plus potentiator P3; % fluorescence drop versus neutral controls; activity (quench increase), % at 7.58 µM; 350,000 compounds, 0.36% hits;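 active = mean added fluorescence quench of at least 8% versus neutral control, with both replicates also reaching 8%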;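 note: cells transiently co-express mutant CFTR-F508del with the halide-sensitive YFP; corrector assay measuring rescue of mutant channel to the surface after 24 h compound exposure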
The depositor's hits bear a star; i = inactive; ? = inconclusive; / = no result shown; ! = a repeat was not active; [ ] = dose if it differs, or a comment.

SMILES | Env fusion inh | PAX8 reporter | EWS-Fli inh | FN deposit inh | PGC1a acetyl inh | CFTR F508del cor
O=C(Nc1ccccc1F)N1C[C@@H]2[C@H](c3ccccc31)[C@@H](CO)N2C(=O)C1CCCC1 | / | -21.0 | -39.9 | 9.9 | -6.5 | 0.3
COc1ccc(-c2cc(CCCC(=O)NCCc3cc(OC)ccc3OC)no2)cc1 | -1.3 | / | / | / | -18.8 | /
COc1cccc(S(=O)(=O)Nc2ccc3c(c2)[C@H]2C[C@@H](CC(=O)NCC(F)(F)F)O[C@@H](CO)[C@H]2O3)c1 | -1.4[16.7 µM] | -11.5 | -7.2 | 0.0 | -3.4 | -1.6
Cc1oc(-c2ccc(Cl)cc2)nc1CN1CCCC(C(=O)NCc2cccnc2)C1 (stereo not drawn) | 86.7* | 25.4 | / | / | / | /
Cc1sc(NC(=S)NC(=O)CCc2ccccc2)c(C(N)=O)c1C | -32.0 | 82.8* | 48.7 | 0.5 | / | 12.2*
N#Cc1cccc(-c2ccc(C3[C@@H]4CN(C(=O)C5CC5)C[C@H]3N4)cc2)c1 (stereo partly drawn) | / | 98.0*! | -2.9 | 8.4 | -17.3 | -4.4
CCN(CC)CCn1c2ccccc2c2nc3ccccc3nc21 | -72.4 | -3.4 | 4.7 | 0.3 | -5.0 | 24.2*
CCCn1c(Nc2nc3ccccc3n2C)nc2ccccc21 | 140.2* | / | / | 15.2 | 3.2 | /
CCOC(=O)C1=C(C)NC(C)=C(C(=O)OCC)C1C(=O)OCC(=O)NC(C)C | 26.3 | 2.0 | -9.2 | 2.9 | 4.3 | 1.7
O=C(CCC(=O)c1cccs1)NCc1ccncc1 | 1.0 | 3.3 | 0.7 | 4.2 | 5.6 | -4.1
Cc1ccnc(N2C(=O)c3cccc4c([N+](=O)[O-])ccc(c34)C2=O)c1 | / | / | 65.5* | / | 30.3 | 22.6*
Cc1ccc(NC(=O)C2C(c3ccccc3)C2(Cl)Cl)c(C)c1 (stereo not drawn) | -62.5 | 12.5 | / | 2.8 | 70.6* | /
O=C(C[C@@H]1CC[C@@H](NS(=O)(=O)c2ccc(F)cc2)[C@@H](CO)O1)N1CCC(Cc2ccccc2)CC1 | 23.5[16.7 µM] | 31.3 | 1.6 | / | 0.9 | 3.6
CCCCc1c(-c2ccccc2OC)ncn1CCc1ccccc1 | 13.2 | 12.4 | 18.9 | 5.2 | / | 3.0
Cc1cc(C(=O)Nc2nc(-c3ccccn3)cs2)ccc1[N+](=O)[O-] | ? | 25.0 | 11.9 | 3.6 | 7.2 | -0.3
COc1ccccc1NC(=O)CC1SC(=N)N(c2ccccc2)C1=O (stereo not drawn) | -14.7 | 2.3 | -7.3 | / | -10.8 | -3.6
C[C@@H]1CCCCO[C@@H](CN(C)CC2CCCCC2)[C@@H](C)CN([C@@H](C)CO)C(=O)c2cc(NC(=O)Nc3ccccc3)ccc2O1 | -7.9[16.7 µM] | 8.6 | -0.6 | 9.6 | 10.1 | -0.8
O=C(COc1ccccc1-c1ccccc1)N/N=C/c1ccc2ccccc2c1 | -10.1 | 93.5* | 39.7 | -13.9 | / | /
CC(=O)C1=C(C)NC(=S)NC1c1ccccc1 (stereo not drawn) | 73.9* | -12.8 | -23.8 | 0.3 | / | -1.8
C[C@@H]1CN([C@@H](C)CO)C(=O)c2cccc(NS(=O)(=O)c3cccs3)c2O[C@H]1CN(C)C(=O)Nc1ccccc1 | -15.7[16.7 µM] | / | -3.4 | / | 2.4 | -1.3
C[C@H]1CN([C@@H](C)CO)C(=O)c2cc(C3=CCCCC3)cnc2O[C@@H]1CN(C)C(=O)Cc1ccncc1 | -4.8[16.7 µM] | -15.4 | -6.5 | / | -15.3 | -0.9
C[C@@H]1CN([C@@H](C)CO)C(=O)c2cc(NC(=O)NC3CCCCC3)ccc2O[C@@H](C)CCCCO[C@H]1CN(C)Cc1ccc(C(F)(F)F)cc1 | -42.9[16.7 µM] | 78.5* | -13.3 | / | 4.6 | -1.7
COc1ccccc1OCC(O)CN1C(=O)NC(C)(C)C1=O (stereo not drawn) | 1.3 | -4.9 | -8.6 | -4.9 | -1.6 | 9.4*
Cn1cnc([N+](=O)[O-])c1Sc1nc(N)nc2c1ncn2C1OC(CO)C(O)C1O (stereo not drawn) | 41.5 | / | 49.3 | 3.3 | -4.4 | -1.1
Cc1cc2nc(/C=C/c3cccnc3)[nH]c2cc1C | i | 2.0 | 3.2 | -9.1 | 66.7* | 2.1
SMILES | Env fusion inh | PAX8 reporter | EWS-Fli inh | FN deposit inh | PGC1a acetyl inh | CFTR F508del cor
C/C(=N\NC(=O)COc1ccccc1-c1ccccc1)c1ccccn1 | 10.6 | 81.1* | 0.0 | -3.0 | 6.2 | -3.4
C[C@@H]1CN([C@H](C)CO)C(=O)c2cc(NC(=O)Cc3ccccc3)ccc2O[C@@H]1CN(C)Cc1ccc(Oc2ccccc2)cc1 | / | / | 4.2 | 6.6 | -6.4 | 0.0
COC(=O)[C@]12C[C@H](CC(=O)NCC34CC5CC(CC(C5)C3)C4)C(=O)N(CCC3=CCCCC3)C1=C[C@H](C(C)(C)C)O[C@@H]2C | 53.2 | -9.5 | 8.4 | 10.9 | / | -1.5
CCC(=O)Nc1nc2ccccc2n1CCN1CCOCC1 | / | / | / | / | -1.1 | /
C[C@@H]1CCCCO[C@@H](CN(C)Cc2ccc(Cl)c(Cl)c2)[C@H](C)CN([C@H](C)CO)C(=O)c2cc(NS(=O)(=O)c3ccccc3)ccc2O1 | 38.3[16.7 µM] | 93.0* | 3.8 | / | 17.4 | -0.1
CN(C)C(=O)c1cccc(-c2cnc3c(NC=O)cc(-c4cccc(C(F)(F)F)c4)cn23)c1 | 56.0* | / | 12.7 | -1.6 | 3.5 | -4.4
Cc1ccc(S(=O)(=O)NCc2ccccc2)cc1C(=O)N1CCCCC1 | 18.0 | -2.4 | / | / | / | 0.5
O=C(Nc1ccc(CN2CCOCC2)cc1)c1ccccc1F | -13.7 | -133.5 | / | 2.1 | / | /
COc1ccc(-n2nc3cc(C)c(NC(C)=O)cc3n2)cc1 | -90.3 | -135.0 | 50.6* | -2.2 | / | -2.3
CC(=O)N(C)C[C@@H]1Oc2ccc(N(C)C)cc2C(=O)N(C)C[C@H]1C | / | / | / | -12.6 | / | /
O=C(c1ccccn1)N1[C@@H](CO)[C@@H](c2ccccc2)C12CN(Cc1ccccc1F)C2 | / | / | / | 2.8 | / | /
Cc1cnc(NC(=O)c2ccc(OCC3CCCO3)cc2)s1 (stereo not drawn) | -1.9 | 24.2 | 63.5* | / | 1.2 | 1.8
C[C@@H]1CN([C@H](C)CO)C(=O)c2cc(C#Cc3cccnc3)cnc2O[C@H]1CN(C)C(=O)CC1CC1 | 5.2[16.7 µM] | / | -4.6 | 7.0 | 1.1 | 1.8
C[C@@H]1CCCCO[C@H](CN(C)Cc2ccncc2)[C@H](C)CN([C@@H](C)CO)C(=O)c2cc(NC(=O)C3CCCCC3)ccc2O1 | -68.3[16.7 µM] | 66.5* | ? | 5.5 | 12.0 | 4.3
Cc1ccc(S(=O)(=O)N2CC[C@@H]3[C@H](CO)N(C)c4ccc(-c5ccc(C#N)cc5)cc4[C@@H]32)cc1 | / | 80.0* | 12.9 | 5.9 | 4.7 | 4.6
